# From ChEMBL document CHEMBL4613313, “Multiple in Vitro Inhibition of HIV-1 Proteins by 2,6-Dipeptidyl-anthraquinone Conjugates Targeting the PBS RNA” (ACS Med Chem Lett, 2020)
# Calls of active or inactive are those of the source. The calls are words filed in the database; no cut-off is given here.
# Legend:
# [1] = biological target: PBS RNA; experiment: Binding affinity to HIV1 (+)PBS/(-)PBS RNA sequence assessed as inhibition of recombinant full-length HIV-1 nucleocapsid protein-mediated (+)/(-)PBS RNA annealing preincubated with (+)/(-)PBS RNA for 15 mins followed by NC addition and measured after 10 mins by RAMPA assay; assay type: nucleic-acid assay, Human immunodeficiency virus 1
# How it was run: (§1)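 Each folded PBS RNA strand (1 μM) was preincubated with compound for 15 min at room temperature. The two strands were then mixed with annealer: NC at 3 μM for line 4, Tat(48–57) […]. Annealing ran 10 min at room temperature and products were resolved by gel. The annealer-induced duplex band was quantified to derive IC50, reported as mean ± SEM of triplicate experiments.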
# [2] = biological target: PBS RNA; experiment: Binding affinity to HIV1 (+)/(-) PBS RNA sequence assessed as inhibition of HIV-1 Tat (48 to 57 residues) mediated (+)/(-)PBS RNA annealing preincubated with (+)/(-)PBS RNA for 15 mins followed by peptide addition and measured after 10 mins by RAMPA assay; assay type: nucleic-acid assay, Human immunodeficiency virus 1; how it was run: as §1
# [3] = system: PBS RNA; experiment: Binding affinity to HIV1 (+)PBS RNA assessed as compound-RNA complex formation at stoichiometry ratio of 1:1 incubated for 30 mins measured under non-denaturing conditions by ESI-MS analysis; assay type: nucleic-acid assay; details: Human immunodeficiency virus 1
# How it was run: (§2)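 In ESI-MS spectra of compound–RNA mixtures, peaks for free RNA and complexed species were quantified. The percentage of bound substrate in each spectrum gave the relative binding affinity for each RNA construct.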
# [4] = system: PBS RNA; experiment: Binding affinity to HIV1 (-)PBS RNA assessed as compound-RNA complex formation at stoichiometry ratio of 1:1 incubated for 30 mins measured under non-denaturing conditions by ESI-MS analysis; assay type: nucleic-acid assay; details: Human immunodeficiency virus 1; how it was run: as §2
# [5] = system: PBS RNA; experiment: Binding affinity to HIV1 (+)PBS RNA assessed as compound-RNA complex formation at stoichiometry ratio of 2:1 incubated for 30 mins measured under non-denaturing conditions by ESI-MS analysis; assay type: nucleic-acid assay; details: Human immunodeficiency virus 1
# How it was run: (§3)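 ESI-MS binding: compound–RNA mixtures analysed for free and compound-bound RNA species, including 2:1 complexes. Species peak intensities were quantified to give the free versus bound partitioning, and the percentage of bound substrate in each spectrum was used to derive relative binding affinity for each RNA construct.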
# [6] = system: PBS RNA; experiment: Binding affinity to HIV1 (-)PBS RNA assessed as compound-RNA complex formation at stoichiometry ratio of 2:1 incubated for 30 mins measured under non-denaturing conditions by ESI-MS analysis; assay type: nucleic-acid assay; details: Human immunodeficiency virus 1; how it was run: as §3
# [7] = system: PBS RNA; experiment: Binding affinity to HIV1 (+)PBS RNA at apical loop assessed as compound-RNA complex formation at stoichiometry ratio of 1:1 by MS/MS spectrum analysis; assay type: nucleic-acid assay; details: Human immunodeficiency virus 1
SMILES,IC50 [1],IC50 [2],Activity [3],Activity [4],Activity [5],Activity [6],Activity [7]
C[C@@H](NC(=O)C(N)CCCN)C(=O)Nc1ccc2c(c1)C(=O)c1ccc(NC(=O)[C@@H](C)NC(=O)C(N)CCCN)cc1C2=O (stereo partly specified),55 µM,54 µM,Active,Active,–,–,–
NCCCC(N)C(=O)NCCC(=O)Nc1ccc2c(c1)C(=O)c1ccc(NC(=O)CCNC(=O)C(N)CCCN)cc1C2=O (stereo unspecified),20 µM,20 µM,–,–,Active,Active,–
C[C@@H](NC1CCNCC1)C(=O)Nc1ccc2c(c1)C(=O)c1ccc(NC(=O)[C@@H](C)NC3CCNCC3)cc1C2=O,> 200 µM,> 200 µM,Active,Active,–,–,–
C[C@H](NC(=O)C(N)CCN)C(=O)Nc1ccc2c(c1)C(=O)c1ccc(NC(=O)[C@H](C)NC(=O)C(N)CCN)cc1C2=O (stereo partly specified),88 µM,> 100 µM,Active,Active,–,–,–
C[C@H](NC1(N)CCNCC1)C(=O)Nc1ccc2c(c1)C(=O)c1ccc(NC(=O)[C@H](C)NC3(N)CCNCC3)cc1C2=O,> 200 µM,> 200 µM,Active,Active,–,–,–
NCCCCC(N)C(=O)NCC(=O)Nc1ccc2c(c1)C(=O)c1ccc(NC(=O)CNC(=O)C(N)CCCCN)cc1C2=O (stereo unspecified),23 µM,18 µM,–,–,Active,Active,–
C[C@H](NC(=O)C(N)CN)C(=O)Nc1ccc2c(c1)C(=O)c1ccc(NC(=O)[C@H](C)NC(=O)C(N)CN)cc1C2=O (stereo partly specified),54 µM,45 µM,Active,Active,–,–,–
C[C@H](NC(=O)C(N)CCCN)C(=O)Nc1ccc2c(c1)C(=O)c1ccc(NC(=O)[C@H](C)NC(=O)C(N)CCCN)cc1C2=O (stereo partly specified),21 µM,16 µM,Active,Active,–,–,–
NCCCC(N)C(=O)NCC(=O)Nc1ccc2c(c1)C(=O)c1ccc(NC(=O)CNC(=O)C(N)CCCN)cc1C2=O (stereo unspecified),30 µM,34 µM,Active,Active,–,–,–
NCCCCC(N)C(=O)NCCC(=O)Nc1ccc2c(c1)C(=O)c1ccc(NC(=O)CCNC(=O)C(N)CCCCN)cc1C2=O (stereo unspecified),85 µM,> 100 µM,–,–,–,–,–
NCCC(N)C(=O)NCCC(=O)Nc1ccc2c(c1)C(=O)c1ccc(NC(=O)CCNC(=O)C(N)CCN)cc1C2=O (stereo unspecified),30 µM,24 µM,Active,Active,–,–,–
C[C@@H](NC(=O)C(N)CCCCN)C(=O)Nc1ccc2c(c1)C(=O)c1ccc(NC(=O)[C@@H](C)NC(=O)C(N)CCCCN)cc1C2=O (stereo partly specified),54 µM,48 µM,Active,Active,–,–,–
C[C@H](NC(=O)C(N)CCCCN)C(=O)Nc1ccc2c(c1)C(=O)c1ccc(NC(=O)[C@H](C)NC(=O)C(N)CCCCN)cc1C2=O (stereo partly specified),12 µM,15 µM,–,–,Active,Active,Active
